# Data as given in ChEMBL document CHEMBL1127047, “10,5-(Iminomethano)-10,11-dihydro-5H-dibenzo[a,d]cycloheptene and derivatives. Potent PCP receptor ligands” (J Med Chem, 1993).
# Values joined by “and” are separate entries in the source; they are usually repeats but may differ in a detail not shown here. Equal entries are not always repeated.
# Columns and labels:
# [1] = molecular target: Glutamate NMDA receptor; assay: Inhibition of [3H]MK-801 binding to the PCP receptor site in guinea pig brain homogenate; format: tissue-based
# [2] = In vitro neuroprotection against glutamate-induced toxicity at 5 uM using rat hippocampal cell cultures at 10 uM of glutamate; format: functional, Hippocampus
# In short: (§1)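 Dissociated hippocampal cultures from 1–3 day postnatal Sprague–Dawley rats, papain-dissociated and treated with 5 μM cytosine arabinoside. Blind, coded test. In HEPES-buffered salt solution (pH 7.4, 32–34 °C), cultures got a 5 min preincubation with 1 μM glycine plus compound, then 5 min with glycine, compound and glutamate. Next day, 0.4% Trypan Blue; surviving cells in the grid were counted by phase contrast and expressed as % of highest count.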
# [3] = In vitro neuroprotection against glutamate-induced toxicity at 5 uM using rat hippocampal cell cultures at 0 uM of glutamate; format: functional, Hippocampus; in short: as §1
# [4] = In vitro neuroprotection against glutamate-induced toxicity at 5 uM using rat hippocampal cell cultures at 3 uM of glutamate; format: functional, Hippocampus; in short: as §1
# [5] = In vitro neuroprotection against glutamate-induced toxicity at 5 uM using rat hippocampal cell cultures at 1000 uM of glutamate; format: functional, Hippocampus; in short: as §1
# [6] = In vitro neuroprotection against glutamate-induced toxicity at 5 uM using rat hippocampal cell cultures at 30 uM of glutamate; format: functional, Hippocampus; in short: as §1
# [7] = In vitro neuroprotection against glutamate-induced toxicity at 5 uM using rat hippocampal cell cultures at 300 uM of glutamate; format: functional, Hippocampus; in short: as §1
# [8] = In vitro neuroprotection against glutamate-induced toxicity at 5 uM using rat hippocampal cell cultures at 100 uM of glutamate; format: functional, Hippocampus; in short: as §1
# [9] = In vitro neuroprotection against glutamate-induced toxicity at 10 uM using rat hippocampal cell cultures at 300 uM of glutamate; format: functional, Hippocampus; in short: as §1
# [10] = In vitro neuroprotection against glutamate-induced toxicity at 10 uM using rat hippocampal cell cultures at 0 uM of glutamate; format: functional, Hippocampus; in short: as §1
# [11] = In vitro neuroprotection against glutamate-induced toxicity at 10 uM using rat hippocampal cell cultures at 1000 uM of glutamate; format: functional, Hippocampus; in short: as §1
# [12] = In vitro neuroprotection against glutamate-induced toxicity at 10 uM using rat hippocampal cell cultures at 30 uM of glutamate; format: functional, Hippocampus; in short: as §1
# [13] = In vitro neuroprotection against glutamate-induced toxicity at 10 uM using rat hippocampal cell cultures at 100 uM of glutamate; format: functional, Hippocampus; in short: as §1
# [14] = In vitro neuroprotection against glutamate-induced toxicity at 10 uM using rat hippocampal cell cultures at 3 uM of glutamate; format: functional, Hippocampus; in short: as §1
# [15] = In vitro neuroprotection against glutamate-induced toxicity at 10 uM using rat hippocampal cell cultures at 10 uM of glutamate; format: functional, Hippocampus; in short: as §1
compound,measurement,setting,value
COc1ccc2c(c1)C1CNC2Cc2ccc(Cl)cc21 (stereo not given),IC50,[1],113 nM
Fc1ccc2c(c1)C1CNC(C2)c2ccccc21 (stereo in doubt; 13e),IC50,[1],29.4 nM
"Fc1ccc2c(c1)C1CNC(C2)c2ccccc21 (single isomer, unassigned; (+))",IC50,[1],15.5 nM
Brc1ccc2c(c1)C1CNC(C2)c2ccccc21 (stereo not given),IC50,[1],51.7 nM
CC12CNC(Cc3ccccc31)c1ccccc12 (stereo not given),IC50,[1],119 nM
Clc1ccc2c(c1)C1CNC(C2)c2ccccc21 (stereo in doubt; (-)-13c),IC50,[1],931 nM
COc1ccc2c(c1)C1CNC2Cc2ccccc21 (stereo not given),IC50,[1],332 nM
CN(C)CCCN1CC2c3ccccc3CC1c1ccccc12 (stereo not given),IC50,[1],12000 nM
Clc1ccc2c(c1)C1CNC2Cc2ccccc21 (stereo not given),IC50,[1],690 nM
c1ccc2c(c1)CC1NCC2c2ccccc21 (racemic),Neuroprotection,[2],76.6%
same,Neuroprotection,[3],99.1%
same,Neuroprotection,[4],85.3%
same,Neuroprotection,[5],25.5%
same,Neuroprotection,[6],71.5%
same,Neuroprotection,[7],39.9%
same,Neuroprotection,[8],61.3%
[N-]=[N+]=Nc1ccc2c(c1)C1CNC(C2)c2ccccc21 (stereo not given),IC50,[1],500 nM
COc1ccc2c(c1)C1CN(C)C2Cc2ccc(Br)cc21 (stereo not given),IC50,[1],643 nM
C[C@]12N[C@H](Cc3ccccc31)c1ccccc12 [DIZOCILPINE],Neuroprotection,[2],94.7%
same,Neuroprotection,[3],97.5%
same,Neuroprotection,[4],98.3%
same,Neuroprotection,[5],88.4%
same,Neuroprotection,[6],95.5%
same,Neuroprotection,[7],90.3%
same,Neuroprotection,[8],93.9%
Clc1ccc2c(c1)C1CNC(C2)c2ccccc21 (stereo in doubt; 13c),IC50,[1],71.3 nM
COc1ccc2c(c1)C1CNC2Cc2ccc(Br)cc21 (stereo not given),IC50,[1],114 nM
Ic1ccc2c(c1)C1CNC(C2)c2ccccc21 (stereo not given),IC50,[1],160 nM
c1ccc(-c2ccc3c(c2)C2CNC(C3)c3ccccc32)cc1 (stereo not given),IC50,[1],421 nM
CN1CC2c3cc(Br)ccc3CC1c1ccccc12 (stereo not given),IC50,[1],1040 nM
Fc1ccc2c(c1)C1CNC(C2)c2ccc(F)cc21 (stereo not given),IC50,[1],51.2 nM
COc1ccc2c(c1)C1CNC(C2)c2ccccc21 (stereo not given),IC50,[1],168 nM
Clc1ccc2c(c1)C1CNC(C2)c2ccccc21 (stereo in doubt; (+)-13c),IC50,[1],32.1 nM
CC(C)N1CC2c3ccccc3CC1c1ccccc12 (stereo not given),IC50,[1],1880 nM
"CN1CC2c3ccccc3CC1c1ccccc12 (single isomer, unassigned; (+))",Neuroprotection,[9],56.6%
same,Neuroprotection,[2],65%
same,Neuroprotection,[10],97.8%
same,Neuroprotection,[3],91%
same,Neuroprotection,[4],74.7%
same,Neuroprotection,[5],23.3%
same,Neuroprotection,[6],62.7%
same,Neuroprotection,[11],53.3%
same,IC50,[1],826 nM
same,Neuroprotection,[12],92.1%
same,Neuroprotection,[13],84%
same,Neuroprotection,[7],58.7%
same,Neuroprotection,[8],59.9%
same,Neuroprotection,[14],93.6%
same,Neuroprotection,[15],90%
O=[N+]([O-])c1ccc2c(c1)C1CNC(C2)c2ccccc21 (stereo not given),IC50,[1],4300 nM
Cc1ccc2c(c1)C1CNC(C2)c2ccccc21 (stereo not given),IC50,[1],108 nM
Nc1ccc2c(c1)C1CNC(C2)c2ccccc21 (stereo not given),IC50,[1],486 nM
CC(=O)N1CC2c3cc([N+](=O)[O-])ccc3CC1c1ccccc12 (stereo not given),IC50,[1],> 10000 nM
CC(=O)N1CC2c3ccccc3CC1c1ccccc12 (stereo not given),IC50,[1],> 10000 nM
c1ccc2c(c1)CC1NCC2c2ccccc21 (stereo in doubt; 3),IC50,[1],59.4 nM
"Fc1ccc2c(c1)C1CNC(C2)c2ccccc21 (single isomer, unassigned; (-))",IC50,[1],531 nM
"c1ccc2c(c1)CC1NCC2c2ccccc21 (single isomer, unassigned; (+))",Neuroprotection,[2],76.3%
same,Neuroprotection,[3],93.6%
same,Neuroprotection,[4],68.8%
same,Neuroprotection,[5],40.5%
same,Neuroprotection,[6],73.3%
same,IC50,[1],37.6 nM and 4.2 nM
same,Neuroprotection,[7],57.2%
same,Neuroprotection,[8],73.9%
c1ccc(CN2CC3c4ccccc4CC2c2ccccc23)nc1 (stereo not given),IC50,[1],> 10000 nM
